bIAP activator: intestinal alkaline phosphatase (bovine) activation. purified bovine IAP, CDP-star luminescence, 30 min; stronger effect = higher value; fold of DMSO-control signal, blank-subtracted. activation factor at 20 µM. hit rate 0.17% among 200,000. AID 1016;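 active = activation factor of 2 or more at 20 µM, a signal rise over negative controls twice the positive control's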
hIAP block: blocks human intestinal alkaline phosphatase. hit rate 0.12% among 330,000. inhibition, % at 10 µM. P09923. AID 2544. purified IAP, CDP-Star luminescence, 30 min;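 active = inhibition reaching a set limit with compound at 10 µM in the primary screen, cut at about 35% in these data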;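 note: plate controls were DMSO wells with enzyme for no effect and no-enzyme buffer wells for full effect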
Target sequence (P09923 whole entry, looked up): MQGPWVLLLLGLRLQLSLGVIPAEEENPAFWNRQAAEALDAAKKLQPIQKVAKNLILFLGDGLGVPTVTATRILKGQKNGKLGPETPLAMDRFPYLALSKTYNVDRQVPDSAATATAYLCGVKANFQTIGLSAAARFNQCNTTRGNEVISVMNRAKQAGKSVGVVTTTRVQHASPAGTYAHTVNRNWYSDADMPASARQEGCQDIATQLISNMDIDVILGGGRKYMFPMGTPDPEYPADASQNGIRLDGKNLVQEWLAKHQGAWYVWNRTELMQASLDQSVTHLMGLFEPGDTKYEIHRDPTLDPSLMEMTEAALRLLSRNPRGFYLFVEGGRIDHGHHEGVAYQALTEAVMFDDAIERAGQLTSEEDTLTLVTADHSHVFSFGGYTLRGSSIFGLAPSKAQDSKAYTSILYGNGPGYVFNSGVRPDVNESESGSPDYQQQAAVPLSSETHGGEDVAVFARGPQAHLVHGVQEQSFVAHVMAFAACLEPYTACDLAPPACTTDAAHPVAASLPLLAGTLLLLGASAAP
mIAP activ: increases mouse intestinal alkaline phosphatase activity; muIAP, CDP-Star luminescence, 30 min; stronger effect = higher value; 1 = vehicle-only enzyme signal, 0 = enzyme-free wells; AID 2805; activation factor at 10 µM; hit rate 0.24% among 330,000;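 active = activation factor of at least 2 at 20 µM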
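Assay system: mouse IAP enzyme; reagent: chemiluminescent substrate CDP-Star; dosing: test compounds delivered from DMSO solution; schedule: 30 min at room temperature; measured by: luminescence from enzymatic CDP-Star hydrolysis; controls: DMSO-only wells and no-enzyme negative control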
hIAP act: human IAP activation; hit rate 0.16% among 330,000; activation factor at 10 µM; P09923; purified human IAP, CDP-Star luminescence, 30 min; stronger effect = higher value; 1 = vehicle-only enzyme, 0 = enzyme-free background;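 active = activation factor of the enzyme at least 2-fold when tested at 20 µM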
bIAP inhibitor: intestinal alkaline phosphatase (bovine) inhibition; purified bovine IAP, CDP-star luminescence, 30 min; AID 1019; inhibition, % at 20 µM; 190,000 tested, under 10 active;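 active = over 50% inhibition of intestinal alkaline phosphatase at 20 µM in the single-dose screen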
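Assay system – bovine IAP enzyme · Quantity – bovine IAP at 1/65,000,000 final dilution · Detection – CDP-star luminescence signal · Times – 30 min reaction at room temperature · Also added – CDP-star substrate at 30 µM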
mIAP inh: blocks mouse intestinal alkaline phosphatase; purified mouse IAP, CDP-Star luminescence, 30 min; inhibition, % at 10 µM; hit rate 0.2% among 330,000;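 active = inhibition of at least 40% at 10 µM in the primary screen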;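 note: plate controls were DMSO with enzyme for no effect and no enzyme wells for full effect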
hIAP act conf: human IAP activation confirmation; shares compounds with hIAP act; purified IAP, CDP-Star luminescence, 30 min; stronger effect = lower value; activation (%Activity, negative = activation), % at 8.3 µM; hit rate 10% among 880; AID 434926;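 active = at least twofold enzyme activation in any of six single-dose repeats, which the averaged readout prints as negative percent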
mIAP inh conf: mouse IAP inhibition confirmation; hit rate 4.7% among 11,000; AID 434971; shares compounds with mIAP inh; inhibition, % at 10 µM; purified mouse IAP, CDP-Star luminescence, 30 min;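 active = inhibition of at least 40% at 10 µM in either of the two replicates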;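 note: plate controls were DMSO wells with enzyme for no effect and buffer wells lacking enzyme for full effect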
The depositor's hits bear a star; i = inactive; . = not tested or not shown. Only some compounds are listed: those with a hit (about 0.79% of all), similar ones and a draw of the others.

SMILES | bIAP activator | hIAP block | mIAP activ | hIAP act | bIAP inhibitor | mIAP inh | mIAP inh conf | others
COc1ccc(OC)c(N2C(=O)/C(=C/c3ccco3)C(=O)NC2=S)c1 | . | 3.6 | 0.581 | 0.964 | . | 41.9* | 58.1*
O=c1[nH]c(=S)n(Cc2ccco2)c(O)c1C=NCc1cccs1 | 1.1 | -5.6 | 0.388 | 1.06 | -12.4 | 61.2* | .
COc1ccc(C(=O)C2CN(C)CC2c2ccc(Cl)cc2)cc1 (configuration not stated) | 1 | -1.9 | 1.06 | 1.02 | 4.5 | -6.1 | .
CCOC(=O)N(C)c1ccc(C(O)(C(=O)OC)C(F)(F)F)cc1 (configuration not stated) | 2.1* | -8.8 | 1.05 | 1.09 | -106.2 | -5.1 | .
CCCCCCOc1ccc(CN2CCN(CCO)CC2)cc1 | 1.1 | 5.0 | 0.977 | 0.95 | -5.5 | 2.3 | .
O=C1NC(=O)N(c2ccc3c(c2)OCO3)C(=O)/C1=C/c1cccs1 | 1 | 6.4 | 0.276 | 0.936 | 2.9 | 72.4* | 76.5*
Clc1ccc(C(c2ccc(Cl)cc2)n2cc[n+](CC(OCc3ccc(Cl)cc3Cl)c3ccc(Cl)cc3Cl)c2)cc1 (configuration not stated) | . | -28.2 | 16.8* | 1.28 | . | i | i
Oc1ccc(C[C@H]2NCCc3cc(O)c(O)cc32)cc1O | . | 17.1 | 0.374 | 0.829 | . | 62.6* | 76.3*
Cc1cc(=O)oc2c(C)c(OCC(=O)N3CCC(C(=O)O)(c4ccccc4)CC3)ccc12 | . | -5.5 | 1.02 | 1.05 | . | -2.3 | .
Cc1ccc(-n2cc(CNC(C)Cc3cnccn3)c(-c3cccc(C)c3)n2)cc1 (configuration not stated) | 1 | -13.4 | 1.22 | 1.13 | 0.1 | -21.9 | .
c1ccc2[nH]c(CCNC3CCCCC3)nc2c1 | 2.2* | 1.5 | 0.964 | 0.985 | -120.5 | 3.6 | .
O=C1NC(=O)N(Cc2ccco2)C(=O)/C1=C/C=C/c1ccco1 | . | 3.8 | 0.281 | 0.962 | . | 71.9* | 74.9*
Cc1cccc(N2C(=O)NC(=O)/C(=C\C=C\c3ccco3)C2=O)c1 | . | 2.1 | 0.548 | 0.979 | . | 45.2* | 52.7*
Cc1ccc(N2C(=O)NC(=O)/C(=C\C=C\c3ccco3)C2=O)cc1 | . | -2.3 | 0.64 | 1.02 | . | 36.0 | .
Cc1ccc(N2C(=O)/C(=C/c3ccc(CN(CCC#N)S(C)(=O)=O)o3)C(=O)NC2=S)cc1C | 1.1 | 9.2 | 0.573 | 0.908 | -7.0 | 42.7* | 46.1*
O=c1[nH]c(=O)n(Cc2ccco2)c(O)c1C=NCc1cccs1 | 0.9 | 1.8 | 0.897 | 0.982 | 12.6 | 10.3 | .
O=c1[nH]c(=O)n(-c2ccc(Br)cc2)c(O)c1C=NC(CO)(CO)CO | . | 49.6* | 1.06 | 0.504 | . | -6.2 | . | hIAP act conf=2.4
CN1C(=O)/C(=C/C=C/c2ccco2)C(=O)NC1=S | . | 6.4 | 0.343 | 0.936 | . | 65.7* | 61.5*
CCN1C(=O)/C(=C\c2ccc([N+](=O)[O-])s2)C(=O)NC1=S | 0.5 | . | . | . | 46.1 | . | .
CCCCOc1ccc(CN2CCN(CCO)CC2)cc1 | 1 | 36.6* | 0.972 | 0.634 | 1.3 | 2.8 | . | hIAP act conf=-21.9
O=C1C2CCCC1C(N1CCCCC1)CC2 (configuration not stated) | . | 12.1 | 0.917 | 0.879 | . | 8.3 | .
C=CC(C)C(C(=O)c1ccccc1)N(C)C (configuration not stated) | 1.1 | -12.2 | 1.06 | 1.12 | -11.3 | -6.0 | .
Cc1ccc(C2=NCC(=O)Nc3ccc(Br)cc32)cc1 | . | 10.1 | 0.982 | 0.899 | . | 1.8 | .
N#Cc1c(/N=C/c2c(O)n(Cc3ccco3)c(=O)[nH]c2=O)sc2c1CCCC2 | 1 | 8.7 | 0.361 | 0.913 | 0.0 | 63.9* | 71.5*
O=C1NC(=O)N(c2ccc3c(c2)OCO3)C(=O)/C1=C/c1ccc(N2CCCC2)o1 | 1 | 29.2 | 0.445 | 0.708 | 4.5 | 55.5* | .
SMILES | bIAP activator | hIAP block | mIAP activ | hIAP act | bIAP inhibitor | mIAP inh | mIAP inh conf | others
O=C1NC(=S)N(c2ccc(F)cc2)C(=O)/C1=C/c1ccco1 | . | 9.5 | 0.533 | 0.905 | . | 46.7* | 60.2*
CC(C#N)CCC#N (configuration not stated) | . | 3.0 | 1 | 0.97 | . | -0.4 | .
C=CCN1C(=O)/C(=C/c2ccc(Br)s2)C(=O)NC1=S | . | -11.4 | 0.572 | 1.11 | . | 42.8* | 52.8*
CCN(C(=O)COC(=O)c1cn(C)c2ccccc12)c1ccc(F)cc1 | . | 0.9 | 1.01 | 0.991 | . | -1.1 | .
O=C1NC(=O)N(c2ccccc2)C(=O)/C1=C/C=C/c1ccco1 | . | 0.2 | 0.717 | 0.998 | . | 28.3 | .
O=C1NC(=O)N(Cc2ccccc2)C(=O)/C1=C\C=C\c1ccco1 | 1 | -8.6 | 0.628 | 1.09 | 4.6 | 37.2 | .
CCN(CC)P(=O)(Oc1ccccc1)Oc1ccccc1 | . | -0.6 | 1.01 | 1.01 | . | -0.7 | .
CCCNC(=O)N1[C@H]2CC[C@@H]1C(C(=O)OC)=C(c1cccc(C#N)c1)C2 | . | 13.2 | 1.03 | 0.868 | . | -3.5 | .
CN1CC(C(=O)c2ccc(Cl)cc2)C(c2ccccc2F)C1 (configuration not stated) | 1 | -7.2 | 0.577 | 1.07 | 0.2 | 42.3* | .
CC(=NCC1CCCO1)c1c(O)n(-c2ccccc2C)c(=O)[nH]c1=O (configuration not stated) | . | 1.4 | 0.985 | 0.986 | . | 1.5 | .

Screening data as filed in PubChem BioAssay.
